From ChEMBL document CHEMBL5634114, “Galantamine-memantine hybrids for Alzheimer's disease: The influence of linker rigidity in biological activity and pharmacokinetic properties” (Eur J Med Chem, 2023)
Values after ≈ are worked out from the molar mass of the structure shown.

Assays:
[1] = target: Acetylcholinesterase (Homo sapiens, UniProt P22303); assay: Inhibition of recombinant human AChE using acetylthiocholine as substrate preincubated for 20 mins followed by substrate addition measured for 3 mins by Ellman's method
Procedure, shortened: (§1)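 Ellman assay at 37 °C in 0.1 M phosphate buffer pH 8.0 with 340 µM DTNB and 0.02 U/mL enzyme (recombinant human AChE or human serum BChE). Inhibitor at increasing concentrations was preincubated with enzyme for 20 min before adding 550 µM acetylthiocholine (AChE) or butyrylthiocholine (BChE). Absorbance at 412 nm was monitored for 3 min, with a blank lacking enzyme. Triplicates; IC50 from log concentration–inhibition curves; at least two experiments.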

[2] = target: Cholinesterase (Homo sapiens, UniProt P06276); assay: Inhibition of human serum BChE using butyrylthiocholine as substrate preincubated for 20 mins followed by substrate addition measured for 3 mins by Ellman's method; type: cell-free; procedure, shortened: as §1
[3] = target: Glutamate NMDA receptor; Grin1/Grin2a (Rattus norvegicus, UniProt P35439+Q00959); assay: Inhibition of NMDA/glycine-activated rat GluN1/Glu2A expressed in xenopus laevis oocytes at -75 mV holding potential by voltage clamp method; type: cell-based, Oocyte
Procedure, shortened: (§2)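 Xenopus oocytes (stage IV–V) were injected with GluN1 plus GluN2A or GluN1 plus GluN2B cRNA (1:1) and kept 3–4 days at 18 °C. Two-electrode voltage clamp was run in saline with 2 mM CaCl2, pH 7.5. Currents were evoked by 100 µM NMDA plus 10 µM glycine, with compound co-applied at 0.01–100 µM in 10-fold steps. […] The selectivity index is the GluN1/2A IC50 divided by the GluN1/2B IC50.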

[4] = target: Glutamate NMDA receptor; Grin1/Grin2b (Rattus norvegicus, UniProt P35439+Q00960); assay: Inhibition of NMDA/glycine-activated rat GluN1/Glu2B expressed in xenopus laevis oocytes at -75 mV holding potential by voltage clamp method; type: cell-based, Oocyte; procedure, shortened: as §2
[5] = species on record: Rattus norvegicus; assay: Selectivity index, ratio of IC50 for NMDA/glycine-activated rat GluN1/Glu2A expressed in xenopus laevis oocytes to IC50 for NMDA/glycine-activated rat GluN1/Glu2B expressed in xenopus laevis oocytes; type: cell-based; procedure, shortened: as §2
[6] = Aqueous kinetic solubility in PBS at 250 uM incubated for 24 hrs […]; type: physicochemical; conditions: read-out: Kinetic_solubility
[7] = Metabolic stability in mouse plasma assessed as half life at 2 uM incubated for 2 hrs by LC-MS/MS analysis; type: ADME, cell-free
Procedure, shortened: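 Compound at 2 µM final (0.5% DMSO) in prewarmed mouse plasma at 37 °C. Samples taken at 0, 5, 15, 30, 60 and 120 min were quenched in cold CH3CN with internal standard, centrifuged, diluted with water and analyzed by LC-MS/MS (MRM, positive ESI). Half-life calculated from the time course.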

[8] = Metabolic stability in mouse liver microsomes assessed as half life at 5 uM preincubated for 15 mins followed by NADPH/G6P/G6PDH measured for 1 hr by LC-MS/MS analysis; type: ADME, Microsome; conditions: time 75 min
Procedure, shortened: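 Mouse liver microsomes with compound at 5 µM final (0.1% DMSO) in 0.1 M Tris-HCl pH 7.5, preincubated 15 min at 37 °C. NADPH, G6P, G6PDH and MgCl2 were then added and incubation continued for 1 h. Samples at 0, 5, 15, 30 and 60 min were quenched in cold CH3CN with internal standard and analyzed by LC-MS/MS. A no-cofactor microsome control was run at 0 and 60 min.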

[9] = Metabolic stability in mouse liver microsomes assessed as half life at 5 uM preincubated for 15 mins followed by UDPGA/D-saccharic acid lactone measured for 1 hr by LC-MS/MS analysis; type: ADME, Microsome; conditions: time 75 min
Procedure, shortened: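 Mouse liver microsomes with alamethicin and compound at 5 µM final (0.1% DMSO) in 0.1 M Tris-HCl pH 7.5, preincubated 15 min at 37 °C. UDPGA, p-saccharic acid lactone and MgCl2 were then added and incubation continued for 1 h. Samples at 0, 5, 15, 30 and 60 min were quenched in cold CH3CN with internal standard and analyzed by LC-MS/MS. A no-cofactor control was run at 0 and 60 min.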

[10] = Cmax in CD-1 mouse at 3 mg/kg, iv measured for 240 mins; type: ADME, organism-based; conditions: in vivo
Procedure, shortened: (§3)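 Male CD1 mice (22–24 g) dosed IV at 3 mg/kg in PEG400/Tween 80/saline 10/10/80 v/v. Three animals per time point. Blood taken at 0, 5, 30, 60, 120 and 240 min. Plasma extracted with cold CH3CN plus internal standard and quantified by LC-MS/MS (MRM) against a 1 nM–10 µM calibration curve in blank plasma. Parameters were obtained by fitting the plasma concentration–time profile.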

[11] = Tmax in CD-1 mouse at 3 mg/kg, iv measured for 240 mins; type: ADME, organism-based; conditions: in vivo; procedure, shortened: as §3
[12] = AUC in CD-1 mouse at 3 mg/kg, iv measured for 240 mins; type: ADME, organism-based; conditions: in vivo; procedure, shortened: as §3
[13] = Half life in CD-1 mouse at 3 mg/kg, iv measured for 240 mins; type: ADME, organism-based; conditions: in vivo; procedure, shortened: as §3
[14] = Volume of distribution in CD-1 mouse at 3 mg/kg, iv measured for 240 mins; type: ADME, organism-based; conditions: in vivo; procedure, shortened: as §3
[15] = Clearance in CD-1 mouse at 3 mg/kg, iv measured for 240 mins; type: ADME, organism-based; conditions: in vivo; procedure, shortened: as §3
[16] = Drug concentration in brain of in CD-1 mouse at 3 mg/kg, iv measured for 30 mins; type: ADME, organism-based; conditions: read-out: Ct
Procedure, shortened: (§4)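 Male CD1 mice dosed IV at 3 mg/kg in PEG400/Tween 80/saline 10/10/80. Three mice per time point. Whole brains were homogenized in 4 vol PBS:protease inhibitor (100:1), extracted with cold CH3CN plus internal standard and measured by LC-MS/MS (MRM) against a 1 nM–10 µM calibration in naïve brain homogenate. Levels were normalized per 100 mg brain/mL, with protein content checked by BCA.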

[17] = Drug concentration in brain of in CD-1 mouse at 3 mg/kg, iv measured for 60 mins; type: ADME, organism-based; conditions: read-out: Ct; procedure, shortened: as §4
[18] = Drug concentration in brain of in CD-1 mouse at 3 mg/kg, iv measured for 120 mins; type: ADME, organism-based; conditions: read-out: Ct; procedure, shortened: as §4
[19] = Drug concentration in brain of in CD-1 mouse at 3 mg/kg, iv measured for 240 mins; type: ADME, organism-based; conditions: read-out: Ct; procedure, shortened: as §4

Cholinesterase, sequence (P06276 whole entry): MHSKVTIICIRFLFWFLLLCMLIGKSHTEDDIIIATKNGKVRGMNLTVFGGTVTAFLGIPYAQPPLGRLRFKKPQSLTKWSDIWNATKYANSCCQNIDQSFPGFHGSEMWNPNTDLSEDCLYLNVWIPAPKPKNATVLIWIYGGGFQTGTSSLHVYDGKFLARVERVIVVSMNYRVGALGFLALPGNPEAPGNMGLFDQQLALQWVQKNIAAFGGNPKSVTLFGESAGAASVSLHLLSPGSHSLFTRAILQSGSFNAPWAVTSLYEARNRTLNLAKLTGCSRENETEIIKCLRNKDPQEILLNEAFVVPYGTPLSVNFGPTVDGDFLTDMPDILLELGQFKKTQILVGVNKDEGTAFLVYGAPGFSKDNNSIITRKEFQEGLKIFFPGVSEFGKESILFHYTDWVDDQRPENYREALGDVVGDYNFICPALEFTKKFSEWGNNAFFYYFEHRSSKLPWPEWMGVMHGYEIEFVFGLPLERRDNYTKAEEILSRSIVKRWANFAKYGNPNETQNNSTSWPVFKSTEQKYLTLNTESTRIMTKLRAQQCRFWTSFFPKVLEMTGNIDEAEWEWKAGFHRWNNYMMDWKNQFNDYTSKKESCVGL
Acetylcholinesterase, sequence (P22303 whole entry): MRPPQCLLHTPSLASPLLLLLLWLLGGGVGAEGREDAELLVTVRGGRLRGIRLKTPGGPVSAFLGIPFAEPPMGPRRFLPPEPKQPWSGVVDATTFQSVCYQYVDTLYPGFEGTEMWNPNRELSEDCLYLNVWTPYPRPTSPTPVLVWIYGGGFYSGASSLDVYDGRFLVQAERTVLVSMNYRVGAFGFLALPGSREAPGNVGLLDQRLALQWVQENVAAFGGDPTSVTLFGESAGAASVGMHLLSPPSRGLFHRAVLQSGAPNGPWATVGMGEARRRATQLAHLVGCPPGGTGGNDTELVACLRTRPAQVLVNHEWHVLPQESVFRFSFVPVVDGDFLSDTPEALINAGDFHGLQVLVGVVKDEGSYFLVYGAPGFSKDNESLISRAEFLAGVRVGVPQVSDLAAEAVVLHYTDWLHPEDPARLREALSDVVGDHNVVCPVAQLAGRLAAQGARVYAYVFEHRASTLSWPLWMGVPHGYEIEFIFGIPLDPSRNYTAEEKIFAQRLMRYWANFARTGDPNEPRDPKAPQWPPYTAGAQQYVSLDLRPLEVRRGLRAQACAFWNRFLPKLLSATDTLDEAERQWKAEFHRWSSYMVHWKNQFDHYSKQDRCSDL
Glutamate NMDA receptor; Grin1/Grin2a, sequence (Q00959 whole entry, other chains not shown): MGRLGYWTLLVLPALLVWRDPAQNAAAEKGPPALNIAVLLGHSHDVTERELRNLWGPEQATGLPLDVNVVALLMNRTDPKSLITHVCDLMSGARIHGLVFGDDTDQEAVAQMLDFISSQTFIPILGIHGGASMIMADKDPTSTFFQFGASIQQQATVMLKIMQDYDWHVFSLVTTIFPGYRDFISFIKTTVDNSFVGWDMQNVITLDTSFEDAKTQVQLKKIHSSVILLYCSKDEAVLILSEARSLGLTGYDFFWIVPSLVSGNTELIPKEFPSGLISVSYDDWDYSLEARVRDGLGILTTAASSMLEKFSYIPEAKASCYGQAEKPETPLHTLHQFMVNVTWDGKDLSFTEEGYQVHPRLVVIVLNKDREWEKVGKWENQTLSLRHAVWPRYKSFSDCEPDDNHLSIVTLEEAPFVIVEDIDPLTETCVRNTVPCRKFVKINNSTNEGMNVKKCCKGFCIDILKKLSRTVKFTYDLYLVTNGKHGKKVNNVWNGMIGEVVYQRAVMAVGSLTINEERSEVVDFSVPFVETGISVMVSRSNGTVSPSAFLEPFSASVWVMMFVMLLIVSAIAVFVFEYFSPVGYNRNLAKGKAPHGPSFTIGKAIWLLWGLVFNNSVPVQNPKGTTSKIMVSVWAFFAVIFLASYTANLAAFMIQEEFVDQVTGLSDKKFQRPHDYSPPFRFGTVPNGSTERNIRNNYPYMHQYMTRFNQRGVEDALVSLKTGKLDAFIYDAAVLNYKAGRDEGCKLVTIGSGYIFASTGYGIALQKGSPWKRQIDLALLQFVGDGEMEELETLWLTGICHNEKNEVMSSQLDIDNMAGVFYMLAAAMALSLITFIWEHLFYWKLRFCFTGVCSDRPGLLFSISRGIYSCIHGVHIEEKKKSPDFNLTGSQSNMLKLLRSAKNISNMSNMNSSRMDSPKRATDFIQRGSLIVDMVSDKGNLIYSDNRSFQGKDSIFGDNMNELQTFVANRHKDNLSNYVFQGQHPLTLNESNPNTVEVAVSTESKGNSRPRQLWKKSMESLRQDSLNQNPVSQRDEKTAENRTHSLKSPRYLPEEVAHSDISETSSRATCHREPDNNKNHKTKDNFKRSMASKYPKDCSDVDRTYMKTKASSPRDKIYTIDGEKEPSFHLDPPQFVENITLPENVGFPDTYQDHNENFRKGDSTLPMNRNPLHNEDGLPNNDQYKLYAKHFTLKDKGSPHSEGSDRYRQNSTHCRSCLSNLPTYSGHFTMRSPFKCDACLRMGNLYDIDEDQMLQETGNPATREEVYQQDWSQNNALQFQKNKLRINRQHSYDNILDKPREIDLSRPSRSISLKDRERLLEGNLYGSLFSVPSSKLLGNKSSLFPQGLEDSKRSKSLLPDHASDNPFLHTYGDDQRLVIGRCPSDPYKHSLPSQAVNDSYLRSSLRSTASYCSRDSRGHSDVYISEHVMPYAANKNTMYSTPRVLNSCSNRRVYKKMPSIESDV
Glutamate NMDA receptor; Grin1/Grin2b, sequence (Q00960 whole entry, other chains not shown): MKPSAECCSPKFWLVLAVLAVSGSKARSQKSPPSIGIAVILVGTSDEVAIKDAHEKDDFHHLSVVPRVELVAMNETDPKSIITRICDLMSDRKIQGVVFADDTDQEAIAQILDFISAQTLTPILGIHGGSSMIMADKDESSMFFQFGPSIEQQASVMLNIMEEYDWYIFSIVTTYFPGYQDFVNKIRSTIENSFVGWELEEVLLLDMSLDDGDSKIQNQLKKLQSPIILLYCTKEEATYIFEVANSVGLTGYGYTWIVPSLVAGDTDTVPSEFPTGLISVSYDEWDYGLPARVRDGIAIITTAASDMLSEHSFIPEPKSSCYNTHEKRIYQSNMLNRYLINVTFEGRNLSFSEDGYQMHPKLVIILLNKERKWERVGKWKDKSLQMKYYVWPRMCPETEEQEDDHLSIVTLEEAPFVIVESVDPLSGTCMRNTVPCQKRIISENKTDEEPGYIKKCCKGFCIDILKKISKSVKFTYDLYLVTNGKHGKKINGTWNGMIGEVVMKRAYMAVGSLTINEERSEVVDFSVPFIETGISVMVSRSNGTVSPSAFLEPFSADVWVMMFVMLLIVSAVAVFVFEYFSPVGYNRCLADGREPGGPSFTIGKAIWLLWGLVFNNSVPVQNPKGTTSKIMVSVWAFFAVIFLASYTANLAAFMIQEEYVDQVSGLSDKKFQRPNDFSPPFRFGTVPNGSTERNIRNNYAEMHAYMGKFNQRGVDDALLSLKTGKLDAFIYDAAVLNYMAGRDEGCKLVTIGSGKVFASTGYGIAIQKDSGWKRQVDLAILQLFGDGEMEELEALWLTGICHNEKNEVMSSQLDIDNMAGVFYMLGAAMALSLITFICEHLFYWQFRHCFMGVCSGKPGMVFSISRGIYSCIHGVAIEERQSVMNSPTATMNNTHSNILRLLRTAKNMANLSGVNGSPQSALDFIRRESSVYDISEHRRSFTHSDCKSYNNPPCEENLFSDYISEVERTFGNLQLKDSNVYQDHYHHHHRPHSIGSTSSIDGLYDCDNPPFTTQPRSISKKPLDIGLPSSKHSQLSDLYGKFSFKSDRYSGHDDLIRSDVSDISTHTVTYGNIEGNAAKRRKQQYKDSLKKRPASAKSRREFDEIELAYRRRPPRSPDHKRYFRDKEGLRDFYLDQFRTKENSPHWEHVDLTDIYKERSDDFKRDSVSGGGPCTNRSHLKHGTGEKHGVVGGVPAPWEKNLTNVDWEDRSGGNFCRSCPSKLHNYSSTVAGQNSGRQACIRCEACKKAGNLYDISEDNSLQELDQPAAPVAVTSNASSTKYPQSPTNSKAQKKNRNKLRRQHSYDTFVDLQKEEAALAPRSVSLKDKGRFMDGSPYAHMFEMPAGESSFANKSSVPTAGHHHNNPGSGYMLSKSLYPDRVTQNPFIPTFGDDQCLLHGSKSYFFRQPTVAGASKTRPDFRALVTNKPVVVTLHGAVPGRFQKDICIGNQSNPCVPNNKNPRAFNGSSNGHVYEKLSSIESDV

Row | SMILES | IC50 [1] | IC50 [2] | IC50 [3] | IC50 [4] | Ratio IC50 [5] | solubility kinetic at 24 h, 250 µM [6] | half-life at 2 µM [7] | half-life at 5 µM [8] | half-life at 5 µM [9] | Cmax [10] | Tmax [11] | AUC at 4 h [12] | half-life [13] | Vd [14] | clearance [15] | concentration at 0.5 h [16] | concentration at 1 h [17] | concentration at 2 h [18] | concentration at 4 h [19]
1 | COc1ccc2c3c1O[C@H]1C[C@@H](O)C=C[C@@]31CCN(CC#CCNC13CC4CC(C)(CC(C)(C4)C1)C3)C2 | 762 nM | 5080 nM | 11600 nM | 15500 nM | 0.75 | 230 µM (≈ 116 µg/mL) | > 2 h | < 0.0833 h | – | – | – | – | – | – | – | – | – | – | –
2 | COc1ccc2c3c1O[C@H]1C[C@@H](O)C=C[C@@]31CCN(CCCCNC13CC4CC(C)(CC(C)(C4)C1)C3)C2 | 1130 nM | 1770 nM | 5740 nM | 1450 nM | 4 | 242 µM (≈ 123 µg/mL) | 1.62 h | > 1 h | > 1 h | 208 ng/mL | 5 min | 290 ng·h/mL | 20.8 h | 78 L/kg | 43 mL/min/kg | 95 ng/g | 115 ng/g | 70 ng/g | 310 ng/g
3 | COc1ccc2c3c1O[C@H]1C[C@@H](O)C=C[C@@]31CCN(C/C=C/CNC13CC4CC(C)(CC(C)(C4)C1)C3)C2 | 115 nM | 421 nM | 14500 nM | 1320 nM | 11 | 237 µM (≈ 120 µg/mL) | > 2 h | 0.75 h | > 1 h | 202 ng/mL | 5 min | 280 ng·h/mL | 1.37 h | 19 L/kg | 161 mL/min/kg | 281 ng/g | 256 ng/g | 243 ng/g | 96 ng/g
